Assay outcomes (PubChem)
CHOP inh: inhibitors of CHOP promoter induction, primary screen, cell-based, unfolded protein response, luciferase reporter. CHO-K1 CHOP-promoter luciferase, tunicamycin-induced, 15-18 h. inhibition, % at 10 µM. 220,000 tested, 3.8% active;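 active = compounds that reduced the stress-induced luciferase reporter signal by more than about 70% of percent inhibition, limit read from the data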
UPR XBP1 act: activators of adaptive XBP1 UPR arm, primary screen, cell-based, CHO-XBP1 luciferase reporter, luminescence, uHTS; 330,000 tested, 0.33% active; activation, % at 20 µM; IRE1-XBP1 UPR activation; percent of tunicamycin response, DMSO as zero; AID 463104, 2010;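 active = versus positive control, 20 µM dose yields 30% or more activation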
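Assay system: IRE1-XBP1 luciferase reporter CHO line. Input: 1000 cells/well. Buffer or medium: F12 with 10% serum. Doses: 20 µM, 1% DMSO. Times: overnight seeding at 37 °C, 6 h compound treatment at 37 °C. Technique: Steady-Glo luciferase glow luminescence, 10 min after reagent addition.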
Dynein transport: inhibitors of GR-EGFP nuclear translocation, primary screen, dynein cargo transport inhibitor project, imaging, high-content, 3617.4 mouse cells; 220,000 tested, 0.47% active; test concentration mostly 20 µM; stimulated with dexamethasone, 1 µM; active compounds read low; z-score, hits read low;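 active = plate z-score of nuclear minus cytoplasmic receptor signal below a set negative limit, without overly bright fluorescence or cell loss, cut at about -3.5 in these data, passing the limit was not always enough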;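 also: z-score of nuclear minus cytoplasmic ring GR-EGFP intensity difference per well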
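Buffer or medium: Induction medium lacking tetracycline, stripped serum | Also added: Dexamethasone agonist, 1.0 µM final, for 30 min | Timing: 48 h induction, 1 h compound, 30 min dex at 37 °C | Detection: Formaldehyde fixation, Hoechst nuclear stain, 10x automated fluorescence imaging | Measure: Nuclear versus cytoplasmic GR-EGFP signal, averaged per well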
B2AR ag: beta2AR agonists driving receptor internalization, primary screen, cell-based, FAP fluorogen, flow cytometry | Beta-2 adrenergic receptor (Homo sapiens), P07550 | Am2.2-beta2AR cells | response, % (test concentration not listed) | 340,000 tested, 0.43% active | AID 504454, 2011;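 active = response above a set limit, near 3 SD of response in nonfluorescent compounds, cut at about 42% in these data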
Target sequence (P07550 whole entry, looked up): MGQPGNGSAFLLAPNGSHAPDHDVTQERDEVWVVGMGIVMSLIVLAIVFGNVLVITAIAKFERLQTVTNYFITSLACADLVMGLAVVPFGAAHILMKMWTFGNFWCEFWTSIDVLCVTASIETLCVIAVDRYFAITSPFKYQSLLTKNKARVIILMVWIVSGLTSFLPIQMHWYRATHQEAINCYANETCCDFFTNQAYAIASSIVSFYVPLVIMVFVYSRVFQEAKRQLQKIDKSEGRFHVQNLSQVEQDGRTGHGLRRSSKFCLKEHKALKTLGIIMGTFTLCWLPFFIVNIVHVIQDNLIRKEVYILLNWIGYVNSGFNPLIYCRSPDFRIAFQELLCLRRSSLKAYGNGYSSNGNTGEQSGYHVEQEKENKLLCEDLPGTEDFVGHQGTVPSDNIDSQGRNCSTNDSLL
UPR CHOP act: activators of apoptotic CHOP UPR arm, primary screen, cell-based, CHO-CHOP luciferase reporter, luminescence, uHTS; 330,000 tested, 0.34% active; UPR activation; percent of tunicamycin response over DMSO baseline; activation, % at 10 µM;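 active = at 10 µM dose, activation of 40% or more, normalized to positive control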
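assay system = CHO CHOP reporter cells | amount = 500 CHO-CHOP cells per well | buffer or medium = F12 with 10% FBS | incubation = 16-18 h cell attachment, then 6 h compound exposure, 37 °C | detection = luminescence read with Steady-Glo | read-out = percent activation relative to tunicamycin control | controls = tunicamycin high control, DMSO low control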
p-CIP stab down: p/CIP-EGFP fusion destabilizers, primary screen, fluorescence, F442A cells. 16 h. AID 1984, 2009. decrease of EGFP signal, % at 10 µM. 290,000 tested, 0.01% active;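 active = EGFP signal decrease of at least 30% at 10 µM or well 3 SD below plate mean, unless failing retest; inactive = the rest, including hits failing retest or dose response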
UPR CHOP confirm: activators of apoptotic CHOP UPR arm, confirmation, cell-based, CHO-CHOP luciferase reporter, single concentration; AID 463112, 2010; 1,000 tested, 64% active; activation, % at 10 µM; shares compounds with UPR CHOP act; CHO-CHOP cells, CHOP-luciferase reporter luminescence; percent of tunicamycin response, DMSO as zero; in the data active = activation above about 33%
Each line names hits and unclear results; the compound was inactive in the other large screens (follow-up assays come after a bar, where shown). Shown is part of a subset that was picked to be rich in hits.

Cc1coc2c1C(=O)C(=O)c1c-2ccc2c(C)cccc12	UPR CHOP act 62 | UPR CHOP confirm 37
CCCN(C(=O)CCSc1ccc(F)cc1)c1c(N)n(Cc2ccccc2)c(=O)[nH]c1=O	none (no result: CHOP inh, Dynein transport)
CCOC(=O)c1ccccc1NC(=O)CSc1nc2ccccc2n1CC(=O)N1CCCC1	none
Cc1csc2nc3cc(C(N)=O)ccc3c(=O)n12	none
CCCCn1c(N)c(N(CCC)C(=O)C2CCCC2)c(=O)[nH]c1=O	none (no result: CHOP inh, Dynein transport, p-CIP stab down)
Cc1ccc(/C=C/C(=O)c2ccc([N+](=O)[O-])o2)cc1	UPR CHOP act 189 (no result: CHOP inh, Dynein transport, B2AR ag, p-CIP stab down) | UPR CHOP confirm 135
N#Cc1c(N)c(C(=O)c2ccccc2)n2c1CCC2	UPR CHOP act 54 | UPR CHOP confirm inactive
COc1ccc(-c2nc(-c3ccccc3)nc(Cl)c2C#N)cc1	UPR XBP1 act 72, UPR CHOP act 81 | UPR CHOP confirm 33
O=C(/C=C/c1ccc(Cl)cc1)c1ccc([N+](=O)[O-])o1	UPR CHOP act 69 (no result: CHOP inh, Dynein transport, p-CIP stab down) | UPR CHOP confirm inactive
N=C1N(/N=C/c2ccccc2)C(=Nc2ccccc2)C(=S)N1c1ccccc1	UPR CHOP act 76 | UPR CHOP confirm inactive
Cc1nn(-c2cccc3cccnc23)c(=O)c2ccccc12	UPR CHOP act 45 | UPR CHOP confirm inactive
Oc1ccc(-c2nc(-c3ccc(O)c(O)c3)cs2)cc1	UPR CHOP act 146 (no result: CHOP inh) | UPR CHOP confirm 96
COc1c(Cl)cnn(-c2ccc(C)cc2)c1=O	none
CC(C)(C)OC(=O)C[C@H]1C/C=C\C[C@@H](CC(=O)N(CCO)Cc2ccccc2)C(=O)N2CCC[C@H]2COC1=O	none (no result: CHOP inh, Dynein transport, p-CIP stab down)
COC(=O)C1=C(C)OC(N)=C(C#N)C1c1c(C)nn(C)c1C (stereo unspecified)	none
Cc1ccc(/C=C/C(=O)NC2CCCCCCC2)o1	UPR CHOP act 125 | UPR CHOP confirm inactive
Cc1ccc(SC2=C(Sc3ccc(C)cc3)C(=O)c3ccccc3C2=O)cc1	UPR CHOP act 215 | UPR CHOP confirm inactive
Cc1ccc(N2C(=O)c3ccccc3C2=O)cc1	none
O=S1(=O)Nc2c(ccc3cccnc23)-c2ccccc21	UPR CHOP act 346 (no result: CHOP inh) | UPR CHOP confirm 425
CN(CC(=O)NCc1ccco1)CC(=O)Nc1ccc(F)c(F)c1F	none (no result: CHOP inh, Dynein transport, p-CIP stab down)
COc1ccc(NC(=O)c2cc3c(=O)n(C)c4ccccc4c3n2C)cc1OC	none
CCCCC1CCC(C(=O)N(CCCC)c2c(N)n(CCCC)c(=O)[nH]c2=O)CC1 (stereo unspecified)	UPR CHOP act 115 (no result: CHOP inh, Dynein transport) | UPR CHOP confirm 35
CCc1cccc2sc(N3CCN(C(=O)c4ccc([N+](=O)[O-])o4)CC3)nc12	UPR CHOP act 157 (no result: CHOP inh, Dynein transport, p-CIP stab down) | UPR CHOP confirm 141
CC1CCC/C=C/C(=O)c2c(O)cc(O)cc2CC(=O)O1 (stereo unspecified)	Dynein transport -4.5, UPR CHOP act 55 | UPR CHOP confirm 91
CC(C)NCCCCOc1ccc(Br)cc1Cl	none
COc1ccc(NS(=O)(=O)c2ccc3ccccc3c2)c2ncccc12	UPR CHOP act 137 (no result: CHOP inh, Dynein transport) | UPR CHOP confirm 418
NS(=O)(=O)c1ccc(NC(CNS(=O)(=O)c2ccccc2)c2ccccc2)cc1 (stereo unspecified)	none
O=S(=O)(c1cccc(C(F)(F)F)c1)N1CCC(c2cc(-c3cccc4ccccc34)n[nH]2)CC1	none
COCC(=O)Nc1cc(C)c2c(=O)oc3ccccc3c2n1	none
CC1(C)Cc2c(c(N3CCOCC3)nc3sc(C(=O)Nc4cccc(Cl)c4)c(N)c23)CO1	UPR CHOP act 88 (no result: CHOP inh, Dynein transport) | UPR CHOP confirm inactive
O=C(Cn1nc([N+](=O)[O-])nc1Br)NC(c1ccccc1)c1ccccc1	none
